Assay [1] has as its system Vero. Nature of the assay: Cytotoxicity against Vero cells up to 50 uM. The class given is functional, cell-based, Chlorocebus sabaeus. The method in brief: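 VERO monkey kidney fibroblast cells tested simultaneously with antileishmanial screen; cytotoxicity read by neutral red assay; IC50 computed from growth inhibition curve.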
The test system of assay [2] is Leishmania donovani. Nature of the assay: Antileishmanial activity against Leishmania donovani promastigotes. As to conditions: Leishmania donovani; read-out: IC50; call rule not given here. It is filed as functional, organism-based.
Assay [3] deals with Plasmodium falciparum. As to the kind of experiment: Antimalarial activity against Plasmodium falciparum W2 up to 20 uM. The class given is functional, organism-based. The method in brief: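 Sorbitol-synchronized chloroquine-resistant W2 P. falciparum at 1% parasitemia, 2% hematocrit, RPMI-1640 with 10% human serum, 3% O2/6% CO2/91% N2; compounds from DMSO (max 0.1%) for 48 h; fixed in 1% formaldehyde 48 h, stained with 1 nM YOYO-1 in 0.1% Triton X-100; parasitemia by flow cytometry; IC50 from percent control parasitemia versus concentration.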

As a reminder, the IC50 is the midpoint of a concentration-inhibition curve. As for `CCOC(=O)C1CCN(S(=O)(=O)c2ccc(CNC(=O)c3ccccc3)s2)CC1`, the IC50 result in assay [1] was “Non-toxic”; in assay [2] it was 50.4 µM; in assay [3], “Not Active”.

Consider `COc1ccc(-c2ccnc(SCC(=O)NCCSCc3ccco3)n2)cc1`, for which the IC50 result in assay [1] is “Non-toxic”; in assay [2], 79.4 µM; in assay [3], “Not Active”.

Take `O=S(=O)(NCCSCc1ccco1)c1cc(S(=O)(=O)c2ccccc2)cs1`: the IC50 result in assay [1] was “Non-toxic”; in assay [2], 54.1 µM; in assay [3], “Not Active”.
